This note sets out measurements from ChEMBL document CHEMBL4706621, “An attempt to chemically state the cross-talk between monomers of COX homodimers by double/hybrid inhibitors mofezolac-spacer-mofezolac and mofezolac-spacer-arachidonic acid” (Eur J Med Chem, 2021).

In data set [1] the target is T1, Prostaglandin G/H synthase 2 (Homo sapiens) (UniProt P35354).
T1 sequence (whole entry): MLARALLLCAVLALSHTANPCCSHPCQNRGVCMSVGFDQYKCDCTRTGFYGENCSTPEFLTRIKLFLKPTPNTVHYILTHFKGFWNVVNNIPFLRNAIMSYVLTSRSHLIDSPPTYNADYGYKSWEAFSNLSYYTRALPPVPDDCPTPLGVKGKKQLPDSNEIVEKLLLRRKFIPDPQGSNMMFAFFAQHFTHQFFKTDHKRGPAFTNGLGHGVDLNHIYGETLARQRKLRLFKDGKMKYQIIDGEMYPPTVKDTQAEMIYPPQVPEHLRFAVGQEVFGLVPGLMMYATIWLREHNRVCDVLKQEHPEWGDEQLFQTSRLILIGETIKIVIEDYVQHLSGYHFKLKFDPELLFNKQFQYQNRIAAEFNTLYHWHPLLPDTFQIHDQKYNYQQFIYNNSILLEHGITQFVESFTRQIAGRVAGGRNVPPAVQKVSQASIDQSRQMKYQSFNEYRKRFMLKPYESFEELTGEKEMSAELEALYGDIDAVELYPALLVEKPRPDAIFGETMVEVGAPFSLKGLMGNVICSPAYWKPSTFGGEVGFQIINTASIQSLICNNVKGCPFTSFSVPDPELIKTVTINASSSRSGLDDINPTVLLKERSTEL
The experiment in a line: Inhibition of human COX-2 assessed as peroxidase activity using arachidonic acid as substrate at 50 uM by colorimetric method. The gist of the method: (§1)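 Colorimetric COX inhibitor screening kit measuring cyclooxygenase peroxidase activity on arachidonic acid substrate, read as oxidized TMPD at 590 nm. Compound stocks are made in DMSO. IC50 is the mean of at least three independent measurements. Percent inhibition is taken at the highest final inhibitor concentration, 50 µM.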

Data set [2] relates to Plasma. Briefly: Anticoagulant activity in human plasma assessed as activated partial thromboplastin time at 100 uM. In kind it is functional. A digest of the protocol:
(§2)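 Human platelet-poor plasma from whole blood (n=3) by differential centrifugation, run on a coagulation analyzer. Compounds at 100 µM incubated with plasma 15 min at room temperature, then 2 min at 37 °C. For aPTT, cephalin is added for 2 min and clotting is started with 0.025 M CaCl2. For PT, PBS is added for 3 min and clotting is started with calcium thromboplastin. Clotting time is read in seconds at 37 °C. Negative control is 1% DMSO; positive control is 100 µM rivaroxaban.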

Data set [3] can be described thus: Hemolytic activity against human erythrocytes assessed as hemolysis incubated for 3 hrs by spectrophotometric analysis relative to control. As to conditions: read-out: Activity; call rule not given here. It is filed as ADME, cell-based, Erythrocyte. A digest of the protocol: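 Citrated human blood (n=3) centrifuged at 2500 rpm for 15 min. The erythrocyte pellet is washed three times and resuspended in PBS pH 7.4. Compounds are incubated with the erythrocytes for 3 h at 37 °C. After centrifugation, released hemoglobin is read at 540 nm. Controls are 1% DMSO (negative) and 1% Triton X-100 (positive). Below 10% counts as non-hemolytic.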

A short description of data set [4]: Genotoxicity in Salmonella typhimurium TA100 at 10 to 500 uM by AMES test. It is filed as toxicity. As to conditions: salmonella enterica subsp. enterica serovar typhimurium, dose 10-500 µM. A digest of the protocol:
(§3)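 Ames reverse mutation to histidine prototrophy using S. typhimurium TA97, TA98, TA100 and TA102. Compounds are dissolved in DMSO and tested at 10, 100 and 500 µM.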

Data set [5] can be described thus: Mutagenicity in Escherichia coli PQ37 at 10 to 500 uM by SOS-chromotest. In kind it is toxicity. The note with it: dose 10-500 µM. A digest of the protocol:
(§4)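 SOS chromotest spot assay with E. coli PQ35 and PQ37. An overnight culture is diluted in LB and grown at 37 °C to 2×10^8 bacteria/mL. Then 0.1 mL is mixed in top agar and poured on M63 plates. 10 µL of compound in DMSO (10, 100 or 500 µM) is spotted centrally and plates are incubated overnight at 37 °C. A blue ring around the inhibition zone indicates genotoxicity. Run in triplicate with 4-NQO as positive control.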

Data set [6] in a line: Selectivity index, ratio of IC50 for human COX-2 to IC50 for ovine COX-1. A digest of the protocol: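 Selectivity index is calculated as COX-2 IC50 divided by COX-1 IC50, each taken from the colorimetric TMPD peroxidase assay with arachidonic acid substrate.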
The test system of data set [7] is Vero. Briefly: Cytotoxicity against African green monkey Vero cells at 10 uM measured after 48 hrs by MTT assay relative to control. It is filed as cell-based. As to conditions: chlorocebus sabaeus. A digest of the protocol: (§5)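 Vero cells grown at 37 °C in 5% CO2 in medium with 10% inactivated FBS. Cells seeded at 3.2×10^4 per well and grown 24 h, then exposed to compounds for 48 h (n = 4). Control is DMEM with 10% FBS and 1% DMSO. MTT (2.5 mg/mL solution) is added for 3 h, formazan is dissolved in DMSO and absorbance is read at 570 nm. Viability is given as % of untreated cells, mean ± SD.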
A general note: Tetrazolium assays rely on reduction of a dye to a coloured formazan, in cell work by metabolically active cells.

Data set [8] in a line: Genotoxicity in Salmonella typhimurium TA98 at 10 to 500 uM by AMES test. In kind it is toxicity. As to conditions: salmonella enterica subsp. enterica serovar typhimurium, dose 10-500 µM. A digest of the protocol: as §3
The nature of data set [9]: Genotoxicity in Salmonella typhimurium TA97 at 10 to 500 uM by AMES test. In kind it is toxicity. As to conditions: salmonella enterica subsp. enterica serovar typhimurium, dose 10-500 µM. A digest of the protocol: as §3
Data set [10] deals with T2, Prostaglandin G/H synthase 1 (Ovis aries, UniProt P05979).
T2 sequence (P05979 whole entry): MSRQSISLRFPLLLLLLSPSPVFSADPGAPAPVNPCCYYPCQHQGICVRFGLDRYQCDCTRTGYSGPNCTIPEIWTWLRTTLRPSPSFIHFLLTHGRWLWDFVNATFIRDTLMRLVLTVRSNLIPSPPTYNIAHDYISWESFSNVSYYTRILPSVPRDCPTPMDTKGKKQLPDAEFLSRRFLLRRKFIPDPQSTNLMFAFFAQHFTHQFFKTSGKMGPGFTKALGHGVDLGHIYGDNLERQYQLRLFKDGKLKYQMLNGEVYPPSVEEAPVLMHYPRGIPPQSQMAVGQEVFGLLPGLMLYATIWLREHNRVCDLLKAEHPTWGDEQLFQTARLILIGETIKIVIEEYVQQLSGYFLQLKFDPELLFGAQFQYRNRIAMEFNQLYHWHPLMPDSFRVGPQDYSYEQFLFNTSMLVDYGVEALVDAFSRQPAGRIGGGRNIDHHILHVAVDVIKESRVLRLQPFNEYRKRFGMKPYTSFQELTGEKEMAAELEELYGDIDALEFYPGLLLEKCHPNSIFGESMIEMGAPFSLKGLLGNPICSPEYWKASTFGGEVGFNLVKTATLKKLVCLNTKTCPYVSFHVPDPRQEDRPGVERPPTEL
The experiment in a line: Inhibition of ovine COX-1 assessed as peroxidase activity using arachidonic acid as substrate by colorimetric method. The gist of the method:
as §1

Data set [11] addresses T3, Prostaglandin G/H synthase 2 (Homo sapiens, UniProt P35354).
T3 sequence (P35354 whole entry): T1 sequence (whole entry)
The experiment in a line: Inhibition of human COX-2 assessed as peroxidase activity using arachidonic acid as substrate by colorimetric method. A digest of the protocol: as §1

The test system of data set [12] is Plasma. The experiment in a line: Anticoagulant activity in human plasma assessed as prothrombin time at 100 uM. In kind it is functional. A digest of the protocol:
as §2

Data set [13] in a line: Mutagenicity in Escherichia coli PQ35 at 10 to 500 uM by SOS-chromotest. The note with it: dose 10-500 µM. In kind it is toxicity. The gist of the method:
as §4

Data set [14] has as its system Plasma. Briefly: Antiplatelet activity in human platelet-rich plasma assessed as inhibition of arachidonic acid-induced platelet aggregation by turbidimetric method. In kind it is functional. The gist of the method:
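Platelet-rich and platelet-poor plasma prepared from human whole blood (n=3) by differential centrifugation. Compounds pre-incubated in PRP for 2 min, then aggregation is induced with 500 µM arachidonic acid and followed turbidimetrically in an aggregometer. IC50 is determined from several concentrations, in triplicate. Acetylsalicylic acid is the positive control; 1% DMSO vehicle is the negative control.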

For data set [15], the system named is Vero. The experiment in a line: Cytotoxicity against African green monkey Vero cells at 100 uM measured after 48 hrs by MTT assay relative to control. In kind it is cell-based. The note with it: chlorocebus sabaeus. A digest of the protocol:
as §5

Data set [16] addresses T4, Prostaglandin G/H synthase 1 (Ovis aries) (UniProt P05979).
T4 sequence (whole entry): T2 sequence (P05979 whole entry)
The experiment in a line: Inhibition of ovine COX-1 assessed as peroxidase activity using arachidonic acid as substrate at 50 uM by colorimetric method. The gist of the method: as §1

A short description of data set [17]: Genotoxicity in Salmonella typhimurium TA102 at 10 to 500 uM by AMES test. It is filed as toxicity. As to conditions: salmonella enterica subsp. enterica serovar typhimurium, dose 10-500 µM. A digest of the protocol: as §3

Regarding `CCCCC/C=C\C/C=C\C/C=C\C/C=C\CCCC(=O)Nc1ccc(-c2ccc(NC(=O)Cc3onc(-c4ccc(OC)cc4)c3-c3ccc(OC)cc3)cc2)cc1`, the inhibition in data set [1] came to 60%; in data set [16], 50%. For the same compound, the APTT in the data set on Plasma [2] was found to be 48 s. Moreover, the hemolysis at 3 h in data set [3] amounted to 0.14%. Moreover, the Activity result is reported as “Non-Toxic” in [4]; “Non-Toxic” in [5]; 94% in the data set on Vero [7]; “Non-Toxic” in [8]; “Non-Toxic” in [9]; “Non-Toxic” in [13]. Moreover, the Activity was 84% with Vero [15] and “Non-Toxic” in [17]. In data set [6], the Ratio IC50 is 0.005. Besides, the figures for the concentration for half-maximal inhibition (IC50) (in [10]; in data set [11]; with Plasma [14]) were 17000 nM, 90 nM and 760 nM, respectively. Moreover, the PT with Plasma [12] is recorded as 14.6 s.

For `COc1ccc(-c2noc(CC(=O)Nc3ccc(NC(=O)Cc4onc(-c5ccc(OC)cc5)c4-c4ccc(OC)cc4)cc3)c2-c2ccc(OC)cc2)cc1`, the APTT in the data set with Plasma [2] worked out at 47.5 s. The hemolysis at 3 h in data set [3] is 0%. The Activity entry is recorded as “Non-Toxic” in data set [4]; “Non-Toxic” in [5]; 98% in the data set with Vero [7]; “Non-Toxic” in data set [8]; “Non-Toxic” in data set [9]; “Non-Toxic” in data set [13]. The values for the Activity (with Vero [15]; in [17]) were 97% and “Non-Toxic”, respectively. In addition, the Ratio IC50 in [6] is above 333. Besides, the IC50 is 150 nM in data set [10], above 50000 nM in [11] and 910 nM in the data set on Plasma [14]. For the same compound, the PT with Plasma [12] is reported as 15.5 s. The inhibition in data set [16] was 85%.

The inhibition is how much of the control response was suppressed. Usually IC50 stands for the midpoint of a concentration-inhibition curve.
